Assay [1] relates to Rattus norvegicus. The assay can be described thus: Inhibition of locomotion in rats after the compound administered through perorally. In kind it is functional. As to conditions: po. In a few lines: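 Oral dosing in rats, with spontaneous locomotor activity scored alongside ataxia. ED50 reported ± SEM.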
In assay [2] the target is Voltage-gated L-type calcium channel (Rattus norvegicus, UniProt P22002+Q02485+P27732). The assay can be described thus: Displacement of [3H]nitrendipine from L-type [Ca2+] channel of rat brain. In kind it is tissue-based.
Assay [3] deals with Beta-1 adrenergic receptor (Rattus norvegicus, UniProt P18090). The assay can be described thus: Displacement of [3H]DHA (Dihydroalprenolol) from beta-1 adrenergic receptor in rat brain. In kind it is tissue-based. In a few lines:
(§1)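 Rat brain radioligand displacement binding. IC50 values (μM) were derived by nonlinear regression from four or five concentrations of compound.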
(In general: In a radioligand displacement assay an active substance lowers the binding of a labelled ligand.)

Assay [4] relates to Rattus norvegicus. The assay can be described thus: Inhibition of self-stimulation in rats after the compound administered through perorally. The class given is functional. The settings on record: po. A digest of the protocol: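 Suppression of high base line self-stimulation in rats after oral dosing. Read-out is ED50 in mg/kg.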
In assay [5] the target is T1, Adrenergic receptor alpha-2 (Rattus norvegicus, UniProt P22086+P19328+P22909).
T1 sequence (P22086 whole entry): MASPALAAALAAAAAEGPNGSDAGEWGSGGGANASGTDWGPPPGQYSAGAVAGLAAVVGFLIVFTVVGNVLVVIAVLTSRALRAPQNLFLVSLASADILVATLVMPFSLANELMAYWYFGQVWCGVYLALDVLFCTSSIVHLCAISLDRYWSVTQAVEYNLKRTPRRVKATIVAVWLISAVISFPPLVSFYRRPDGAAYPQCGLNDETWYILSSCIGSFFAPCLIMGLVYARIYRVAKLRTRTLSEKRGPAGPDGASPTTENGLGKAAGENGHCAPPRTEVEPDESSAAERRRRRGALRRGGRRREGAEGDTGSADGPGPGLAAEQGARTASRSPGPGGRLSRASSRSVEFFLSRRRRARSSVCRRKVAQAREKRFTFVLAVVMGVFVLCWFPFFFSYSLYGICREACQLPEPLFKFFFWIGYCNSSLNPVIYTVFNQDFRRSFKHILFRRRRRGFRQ
T1 sequence (P19328 whole entry): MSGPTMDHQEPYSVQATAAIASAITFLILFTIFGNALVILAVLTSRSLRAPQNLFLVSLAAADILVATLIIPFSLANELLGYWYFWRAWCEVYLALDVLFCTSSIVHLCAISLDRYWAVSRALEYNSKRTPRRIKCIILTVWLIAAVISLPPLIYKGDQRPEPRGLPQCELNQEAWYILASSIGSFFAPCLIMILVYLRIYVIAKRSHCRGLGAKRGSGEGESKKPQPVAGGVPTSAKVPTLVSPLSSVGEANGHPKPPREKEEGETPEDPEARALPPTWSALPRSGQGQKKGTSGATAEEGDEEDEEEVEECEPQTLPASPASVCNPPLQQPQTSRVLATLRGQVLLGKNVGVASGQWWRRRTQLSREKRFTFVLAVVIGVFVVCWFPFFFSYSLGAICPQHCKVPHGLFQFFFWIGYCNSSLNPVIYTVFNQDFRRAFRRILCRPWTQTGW
T1 sequence (P22909 whole entry): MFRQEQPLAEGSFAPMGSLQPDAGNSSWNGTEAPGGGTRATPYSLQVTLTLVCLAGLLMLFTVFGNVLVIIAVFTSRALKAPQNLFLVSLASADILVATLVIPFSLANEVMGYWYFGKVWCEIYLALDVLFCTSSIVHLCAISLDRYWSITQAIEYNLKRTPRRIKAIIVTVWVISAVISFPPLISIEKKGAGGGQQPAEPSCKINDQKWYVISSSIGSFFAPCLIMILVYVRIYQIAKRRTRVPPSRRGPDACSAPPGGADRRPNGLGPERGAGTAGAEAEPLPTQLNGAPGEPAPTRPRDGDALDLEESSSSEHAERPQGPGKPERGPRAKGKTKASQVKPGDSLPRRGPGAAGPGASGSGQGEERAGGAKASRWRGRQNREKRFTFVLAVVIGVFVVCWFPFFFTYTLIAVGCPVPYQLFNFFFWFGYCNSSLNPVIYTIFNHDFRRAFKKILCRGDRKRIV
The assay can be described thus: Displacement of [3H]clonidine from alpha-2 adrenergic receptor in rat brain. In kind it is tissue-based. In a few lines:
as §1

Sequence of Beta-1 adrenergic receptor (P18090 whole entry): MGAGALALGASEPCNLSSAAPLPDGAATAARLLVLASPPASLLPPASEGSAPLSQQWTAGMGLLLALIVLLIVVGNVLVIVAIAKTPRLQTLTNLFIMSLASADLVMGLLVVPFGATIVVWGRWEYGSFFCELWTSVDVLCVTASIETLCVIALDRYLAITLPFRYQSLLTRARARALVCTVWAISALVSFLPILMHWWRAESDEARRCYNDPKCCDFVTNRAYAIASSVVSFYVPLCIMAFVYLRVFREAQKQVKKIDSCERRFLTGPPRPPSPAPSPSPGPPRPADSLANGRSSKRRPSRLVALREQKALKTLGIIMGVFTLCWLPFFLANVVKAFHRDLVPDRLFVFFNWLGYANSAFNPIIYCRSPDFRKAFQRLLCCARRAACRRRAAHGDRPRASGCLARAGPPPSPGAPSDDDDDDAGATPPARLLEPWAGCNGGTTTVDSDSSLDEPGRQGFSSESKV

By ED50 is commonly meant the dose at which the effect has come halfway, by size or by number of responders. A high value points to weaker potency. Broadly, the IC50 is the concentration that inhibits the measured activity by half. With `CCC1CN2C(C)=Nc3c(C)nn(C)c3C2=N1` (stereo not given), the ED50 in the assay on Rattus norvegicus [1] turned out to be 15.5 mg/kg; with Rattus norvegicus [4], 10.8 mg/kg. Also, the IC50 in assay [2], in assay [3] and in assay [5] was greater than 10 µM each time.

These data come from ChEMBL document CHEMBL1124042, “Synthesis and potential antipsychotic activity of 1H-imidazo[1,2-c]pyrazolo[3,4-e]pyrimidines” (J Med Chem, 1988).
